Measured values gathered from unrelated publications.
Protocols differ between the studies behind these lines.
CDK1: Cyclin-dependent kinase 1 (CDK1, Homo sapiens, UniProt P06493)
CDK9: Cyclin-dependent kinase 9 (CDK9, Homo sapiens, UniProt P50750)
SGK2: Serine/threonine-protein kinase Sgk2 (SGK2, Homo sapiens, UniProt Q9HBY8)

Structure (SMILES) | target | assay | test system | setting | endpoint | result
C[C@]1(O)CCCN(c2nc(Nc3ccc(S(=O)(=O)N[C@@H]4CCN(CC5CCN(c6ccc(C7CCC(=O)NC7=O)cc6F)CC5)C[C@H]4F)cc3F)ncc2C(F)(F)F)C1 (stereo partly shown) | CDK1 | protein level, degrader, western blot | TOV21G | – | Dmax | 26%
CC(C)(C)c1cnc(CSc2cnc(NC(=O)C3CCN(C(=O)CCCCCCN4Cc5cc6c(cc5C4)C(=O)N(C4CCC(=O)NC4=O)C6=O)CC3)s2)o1 (stereo not shown) | CDK9 | protein level, degrader, western blot | TC-71 | 25 nM | inhibition | 95.8%
CCCCC(=O)Nc1ccc(-c2ccc3ncn(CCC)c(=O)c3c2)cn1 | SGK2 | binding, competition with immobilised ligand | – | 0.5 µM | remaining binding | 100%
C[C@H]1CN(CC2CCN(c3ccc(C4CCC(=O)NC4=O)cc3F)CC2)CC[C@H]1NS(=O)(=O)c1ccc(Nc2ncc(C(F)(F)F)c(N3CCC[C@](C)(O)C3)n2)c(F)c1 (stereo partly shown) | CDK1 | protein level, degrader, western blot | TOV21G | – | Dmax | 40%
CC(=O)ON=C1C=CC(=C(C#N)c2ccccc2)C=C1 | Dual specificity protein kinase CLK1 (Clk1, Mus musculus, UniProt P22518) | enzyme activity, inhibitor, ADP detection | – | 20 µM | activity vs control | 99%
CC(C)(C)c1cnc(CSc2cnc(NC(=O)C3CCN(C(=O)CCCCCCCCCN4Cc5cc6c(cc5C4)C(=O)N(C4CCC(=O)NC4=O)C6=O)CC3)s2)o1 (stereo not shown) | CDK9 | protein level, degrader, western blot | TC-71 | 25 nM | inhibition | 91.8%
COc1cc(Br)cc(C2NC(=O)NC(C)=C2C(=O)OCc2ccccc2)c1O (stereo not shown) | Voltage-dependent T-type calcium channel subunit alpha-1H (CACNA1H, Homo sapiens, UniProt O95180) | ion current, inhibitor, patch clamp | HEK293 | 10 µM | inhibition | > 60%
NC/C(=C\F)COc1cccc(Cn2c(=S)[nH]c(=O)c3[nH]cnc32)c1 | Myeloperoxidase (Mus musculus, UniProt P11247) | enzyme activity, inhibitor | – | 10 µM | remaining activity | -4.18%
C#Cc1cc(-c2cc(Nc3nc(N[C@@H](C)c4ccc(F)cn4)ncc3Cl)n[nH]2)ccc1C=O | SGK2 | enzyme activity, inhibitor | – | 0.2 µM | inhibition | 4.48%
COc1ccc2oc(-c3ccc4nc(N)oc4c3)c/c(=N\c3ccccc3NC(=O)CCN)c2c1 | Proto-oncogene tyrosine-protein kinase Src (SRC, Homo sapiens, UniProt P12931, T341M) | cell-free assay | – | 1 µM | remaining signal | 90%
C1=C/COCc2cc(ccc2OCCN2CCCC2)Nc2nccc(n2)-c2cccc(c2)COC/1 | Dual specificity mitogen-activated protein kinase kinase 7 (MAP2K7, Homo sapiens, UniProt O14733) | cell-free assay | – | 0.1 µM | remaining signal | 73%
CC(C)(C)c1cnc(CSc2cnc(NC(=O)C3CCN(C(=O)CCCCCN4Cc5cc6c(cc5C4)C(=O)N(C4CCC(=O)NC4=O)C6=O)CC3)s2)o1 (stereo not shown) | CDK9 | protein level, degrader, western blot | TC-71 | 25 nM | inhibition | 93.4%
Cc1cc2c(C(N)=O)c(N)n(-c3c(C)ccc(O)c3C)c2nc1C | Proto-oncogene tyrosine-protein kinase Src (SRC, Homo sapiens, UniProt P12931) | enzyme activity, inhibitor, TR-FRET | – | 1.524 nM | inhibition | 20.4%
